Measured values taken from ChEMBL document CHEMBL3046184, “New analogues of (E)-β-farnesene with insecticidal activity and binding affinity to aphid odorant-binding proteins” (J Agric Food Chem, 2011).
Active and inactive are the calls of the source. No cut-off for these calls is given here.

Legend:
[1] = Displacement of fluorescent probe 1-NPN from Acyrthosiphon pisum (pea aphid) recombinant OBP2 by competitive binding assay
[2] = target: T1, Odorant-binding protein 3 (Acyrthosiphon pisum) (UniProt C1KUY3); assay: Displacement of fluorescent probe 1-NPN from Acyrthosiphon pisum (pea aphid) recombinant OBP3 by competitive binding assay
T1 sequence (whole entry): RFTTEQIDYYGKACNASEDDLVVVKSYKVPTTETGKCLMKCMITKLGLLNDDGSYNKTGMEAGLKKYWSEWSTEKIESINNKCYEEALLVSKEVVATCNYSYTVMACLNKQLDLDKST
Outline: (§1)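 Recombinant A. pisum OBP and the probe 1-NPN were each at 2 μM in 50 mM Tris-HCl, titrated with competitor to 2-16 μM final. Excitation was at 337 nm, with emission recorded at 380-450 nm and intensity read at the maximum (406-409 nm). The IC50 was taken as the concentration halving initial fluorescence, and Ki = IC50/(1+[1-NPN]/K1-NPN) using free 1-NPN.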

[3] = target: T2, Odorant-binding protein 1 (Acyrthosiphon pisum) (UniProt C1KUY1); assay: Displacement of fluorescent probe 1-NPN from Acyrthosiphon pisum (pea aphid) recombinant OBP1 by competitive binding assay
T2 sequence (whole entry): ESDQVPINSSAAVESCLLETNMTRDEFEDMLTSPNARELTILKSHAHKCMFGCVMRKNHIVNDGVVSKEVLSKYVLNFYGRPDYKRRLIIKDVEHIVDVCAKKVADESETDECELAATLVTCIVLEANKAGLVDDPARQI
Outline: as §1

[4] = system: Aphis gossypii; assay: Insecticidal activity against 3 day old Aphis gossypii (cotton aphid) in compound treated cabbage leaves at 600 microg/mL at 24 to 26 degC for 24 hr; format: functional, organism-based
Outline: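 Compound was dissolved in acetone/methanol/water (1:1:18). Cabbage leaves (~5 cm) bearing aphids were dipped for 5 s and air-dried, then held in Petri dishes. Dead aphids were counted. Solvent served as the negative control and thiacloprid as the positive reference.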

**Q.** Which Activity [1] does the source give for `CC(C)=CCC/C(C)=C/COC(=O)c1c(F)cccc1F` here?
**A.** Active

**Q.** What about the Activity [2] of the same compound?
**A.** Active

**Q.** What about the Activity [3] of the same compound?
**A.** Active

**Q.** With `N#C/N=C1\SCCN1Cc1ccc(Cl)nc1` as the compound, how does the Activity [2] read?
**A.** Active

**Q.** With `CC(C)=CCC/C(C)=C/COC(=O)c1cc(C(C)C)nn1-c1ccc([N+](=O)[O-])cc1` as the compound, how does the Activity [1] read?
**A.** Active

**Q.** And the Activity [2]?
**A.** Active

**Q.** What about the Activity [3] of the same compound?
**A.** Active

**Q.** For `CC(C)=CCC/C(C)=C/COC(=O)c1cc(-c2ccccc2)nn1-c1ccc([N+](=O)[O-])cc1`, which Activity [1] is on record?
**A.** Active

**Q.** What about the Activity [2] of the same compound?
**A.** Active

**Q.** And the Activity [3]?
**A.** Active

**Q.** Which Activity [4] does the source give for `CC(C)=CCC/C(C)=C/COC(=O)c1cc(-c2ccccc2)nn1C(C)(C)C` here?
**A.** Active

**Q.** For `CC(C)=CCC/C(C)=C/COC(=O)c1cc(C)nn1C(C)(C)C`, which Activity [2] is on record?
**A.** Active

**Q.** Which results are given for `CC(C)=CCC/C(C)=C/COC(=O)c1ccc(Br)cc1`?
**A.** Activity [4]: Active; Activity [1]: Active; Activity [2]: Active; Activity [3]: Active

**Q.** For `CC(C)=CCC/C(C)=C/COC(=O)c1cc(-c2ccccc2)nn1-c1ccccc1`, which Activity [4] is on record?
**A.** Active

**Q.** For `CC(C)=CCC/C(C)=C/COC(=O)c1cc(C(C)C)nn1C(C)(C)C`, which Activity [2] is on record?
**A.** Active

**Q.** Which Activity [2] does the source give for `CCCc1cc(C(=O)OC/C=C(\C)CCC=C(C)C)n(C(C)(C)C)n1` here?
**A.** Active
